DAGLB inh = DAGLB lipase inhibitors, primary screen, biochemical, fluorescence, HTS | HEK293T DAGLB membrane lysate, EnzChek fluorogenic substrate | 340,000 compounds, 0.059% hits | inhibition, % at 5.17 µM | AID 504411, 2011 | Diacylglycerol lipase-beta (Homo sapiens), Q8NCG7; in the data active = inhibition above about 34%;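 also: 0% = enzyme with vehicle and 100% = wells lacking enzyme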
CTSL1 counter = Fasciola hepatica cathepsin L1 inhibitors, primary screen, counter-screen for PFM18AAP inhibitor project, biochemical, QFRET, fluorogenic peptide substrate. recombinant F. hepatica cathepsin L1, Z-Leu-Arg-MCA fluorescence. inhibition, % at 5.96 µM. 300,000 compounds, 0.49% hits. AID 1906, 2009;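 active = inhibition above the mean of all tested compounds plus 3 SD, set per screening campaign, cut at about 17% in these data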;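 also: 0% = plate median of test compound wells and 100% = 1 µM Z-Phe-Ala-diazomethylketone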
MT1-MMP act inh = blockers of MT1-MMP proenzyme processing, primary screen, HT1080 RFP-PRO-GFP cells, GFP/RFP fluorescence; Matrix metalloproteinase-14 (Homo sapiens), P50281; GFP/RFP ratio fluorescence, overnight; percent of plate control window, DMSO zero; GFP/RFP ratio change, % at 20 µM; 360,000 compounds, 0.061% hits;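 active = GFP/RFP ratio change of at least 30% with cell ATP level not reduced by more than half and red fluorescence within 50% of control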
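Compound: 20 µM single dose, 1% DMSO / System: HT1080 RFP-PRO-GFP cells / Controls: DMSO and RFP-L50D-GFP cell wells / Read-out basis: GFP/RFP fluorescence ratio / Schedule: overnight compound exposure at 37 °C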
CendR NRP1 mod = modulators of CendR peptide binding to NRP-1, primary screen, biochemical, fluorescence polarization, uHTS; Neuropilin-1 (Homo sapiens), O14786; FAM-RPARPAR peptide binding to NRP-1; inhibition, % at 25 µM; 360,000 compounds, 0.85% hits;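 active = inhibition or corrected inhibition above about 18%, plus a signal ratio from 0.5 to 1.5, limit read from the data, passing the limit was not always enough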
UCH37 inh = inhibitors of human UCH37 deubiquitinase, primary screen, biochemical, Ub-AMC cleavage, fluorescence | purified proteasome/UCH37 | inhibition, % (concentration not given with the values) | 330,000 compounds, 0.33% hits | AID 588478, 2011;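 active = mean inhibition over replicate wells above about 20%, limit read from the data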;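 also: 0% = compound-free wells with enzyme and 100% = wells lacking proteasome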
Target sequence (Q9Y5K5 whole entry, looked up): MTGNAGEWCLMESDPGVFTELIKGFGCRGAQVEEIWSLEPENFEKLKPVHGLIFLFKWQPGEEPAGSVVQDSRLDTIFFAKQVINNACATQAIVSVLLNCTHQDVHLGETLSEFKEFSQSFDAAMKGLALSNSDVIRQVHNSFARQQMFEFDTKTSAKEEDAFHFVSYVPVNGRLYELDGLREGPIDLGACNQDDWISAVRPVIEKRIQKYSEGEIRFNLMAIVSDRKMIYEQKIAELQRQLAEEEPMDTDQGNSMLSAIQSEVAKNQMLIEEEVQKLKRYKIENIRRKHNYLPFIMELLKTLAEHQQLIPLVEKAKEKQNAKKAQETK
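Material: human UCH37 enzyme supplied as purified proteasome complex / Amount: 0.15 nM proteasome as dispensed / Buffer or medium: pH 7.4 Tris-HCl (50 mM) with ovalbumin, ATP-MgCl2, DTT / Times: preincubation 30 min, reaction 25 min, room temperature / Technique: AMC fluorescence from Ub-AMC cleavage, excitation 355 nm, emission 460 nm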
* = called active by the depositor; . = no result shown; ! = not active in a repeat. Compounds with a hit are over-represented: about 1.5% of the library has one in this group of screens.

SMILES	DAGLB inh	CTSL1 counter	MT1-MMP act inh	CendR NRP1 mod	UCH37 inh
N#Cc1cccnc1N1CCN(C(C(=O)NC2CCCC2)c2ccco2)CC1 (stereo not drawn)	.	.	-3	1	.
COC(=O)c1scc(S(=O)(=O)C(C)C)c1NN=C(C#N)C(=O)c1ccc(Cl)cc1	.	.	.	.	8
COc1cccc(NC(=O)CN(C)C(=O)C(CCSC)NC(=O)c2ccco2)c1 (stereo not drawn)	1	.	2	18*	4
Oc1ccc(C=NNc2nc(-c3ccc(Cl)cc3)cc(C(F)(F)F)n2)cc1	.	.	.	.	3
CCOC(=O)/C(C#N)=C/c1cc2ccccc2nc1N1CCOCC1	-3	-2	0	-21	6
CC(C)C(C(=O)C=[N+]=[N-])N1C(=O)c2ccccc2C1=O (stereo not drawn)	-3	21*	-2	2	5
Nc1ccc(N=Nc2ccccc2)cc1[N+](=O)[O-]	15	.	6	23*	5
Cc1nn(-c2ccc(Cl)c(Cl)c2)c(=O)c2ccccc12	-2	3	8	38*	2
Oc1ccc(C=NNc2nn3cnnc3c3ccccc23)cc1	.	.	.	.	11
O=C(NCCN1CCOCC1)C(=O)NCC1CCCO1 (stereo not drawn)	0	1	-3	38*	-2
NC(=S)N/N=C1\CCSc2ccc(Cl)cc21	.	26*	-1	1	.
O=c1ccc(-c2ccc(S(=O)(=O)Nc3cccc([N+](=O)[O-])c3)s2)n[nH]1	4	21*	0	7	9
CC(=O)Nc1ccc(NC(=O)COC(=O)C2CCCCC2)cc1	0	.	1	24*	2
COc1ccc(OC)c(NC(=O)C2CC(=O)N(c3ccccc3)C2)c1 (stereo not drawn)	2	-3	14	9	4
COc1ccc(S(=O)(=O)N2CCCC(C(=O)N3CCOCC3)C2)cc1C (stereo not drawn)	-1	-3	1	34*	1
CCOC(=O)C(=CNc1ccc(O)c(C(=O)OC)c1)C(=O)OCC	0	2	2	25*	2
O=C(c1cccc(C(F)(F)F)c1)N1CCC(=O)N(C(CO)Cc2ccccc2)CC1 (stereo not drawn)	3	2	1	7	2
O=c1cc(NN=Cc2ccccc2)[nH]c(=O)[nH]1	.	.	.	.	13
O=C(C=NO)NCc1cccnc1	.	.	.	.	4
O=C(COc1ccccc1)NCC1(N2CCCCC2)CCCCC1	2	28*	1	1	2
CCOC(=O)CNC(=O)/C=C/c1ccc2c(c1)OCO2	0	3	-2	10	-54
COc1ccc(C2CC(C(F)(F)F)n3nc(C(=O)O)c(Cl)c3N2)cc1OC (stereo not drawn)	-4	-4	-2	35*	8
O=C(C=NO)NCCN1CCCCC1	.	.	.	.	0
COc1ccc(-c2ncnc(C(F)(F)F)c2-c2csc(C)n2)c(O)c1	0	18*	1	-2	6
Cc1ccc(Nc2cc(C)nc3ccc(C)cc23)cc1	-2	3	2	21*	4
SMILES	DAGLB inh	CTSL1 counter	MT1-MMP act inh	CendR NRP1 mod	UCH37 inh
CCC1(C)Nc2ccccc2C(=O)N1O (stereo not drawn)	1	-3	3	26*	-2
COc1cc2c(c(OC)c1O)C(=O)CO2	-2	3	5	11	5
Cc1oc(-c2cccc(Cl)c2)nc1CS(=O)(=O)CC(=O)NCCN1CCCC1	4	90*	2	-5	3
CCCOc1ccc2oc(=O)c3c(c2c1)CCCN3C(=O)CN1CCN(C(=O)c2ccco2)CC1	.	2	.	.	.
O=C(NCCCN1CCCC(O)C1)c1cc(COc2ccc(F)cc2F)on1 (stereo not drawn)	0	-2	0	40*	-3
COc1ccc(C(=O)n2nc(C)cc2C)cc1Br	-5	-2	-5	5	-1
CCOC(=O)CC(C)=NNC(=O)COc1ccccc1C	.	.	.	.	7
CCN(CC)C(=O)c1sc(NC(=O)Cc2cccs2)c(C#N)c1C	-1	-2	-2	-6	4
CCOC(=O)c1cccc(N2CC3CNC(=O)C2(C(=O)OC)N3C)c1 (stereo not drawn)	0	.	3	21*	-9
Cc1ccc(-c2nn(-c3ccccc3)cc2C=NNC(=O)c2ccncc2)o1	.	.	.	.	-110
CCCC(=NNC(=O)C1CCCC1)c1ccccc1	.	.	.	.	5
C/C(=N\Nc1ccc(C)c(Cl)c1)c1ccncc1	1	19*	-2	-3	.
CC(=O)NC(c1cccc(F)c1)c1nc(-c2cccc(C(F)(F)F)c2)cs1 (stereo not drawn)	.	.	2	25*	.
CCC1Nc2ncnc(N3CCCCC3)c2N(Cc2ccc(C)cc2)C1=O (stereo not drawn)	2	.	-1	29*!	2
CN(C(=O)c1cc([N+](=O)[O-])ccc1N1CCCC1)C1CCCCC1	0	22*	-2	-3	7
O=C(NN=Cc1ccc(OC(=O)c2ccccc2)c([N+](=O)[O-])c1)c1ccc(O)cc1	.	.	.	.	11
O=C(NN=Cc1ccccc1O)c1cccc2ccccc12	.	.	.	.	-4
CC(=NN1CCN(c2ccccc2)CC1)c1cccs1	.	.	.	.	5
CCn1ncc(C=NNS(=O)(=O)c2ccc(Cl)cc2)c1C	.	.	.	.	2
COc1cc2c(c(OC)c1OC)C(=O)CO2	-1	.	-1	18*	2
O=C(CCS(=O)(=O)c1ccccc1)N(CCCN1CCOCC1)c1nc2ccccc2s1	3	47*	-3	1	0
COc1ccc(N2C(=O)C(C)(C)C2c2c(O)ccc3ccccc23)cc1 (stereo not drawn)	-1	17*	-4	10	3
CC(=NOC(=O)c1cccc(C(F)(F)F)c1)c1cnccn1	.	.	.	.	1
O=C(c1ccc(Cl)cc1)C(Cn1cncn1)C(Sc1ccccc1)c1ccccc1 (stereo not drawn)	-1	2	-19	-8	-1
COc1ccc(C=NNC(=O)CNC(=O)c2ccc3c(c2)OCCO3)cc1OC	.	.	.	.	2
Cc1ccc(-c2cccc(C3CC=CC4C3C(=O)N(Cc3ccccc3)C4c3cc(C)ccc3F)c2)cc1 (stereo not drawn)	-13	0	-5	30*	0
C=CCn1c(SCC(=O)O)nc2sc(CC)cc2c1=O	-2	10	-1	26*	3
Cc1ccc(C=NNC(=O)c2ccc3nc[nH]c3c2)s1	.	.	.	.	8
CC(=N/N=C1/NC(=O)C(CC(=O)Nc2ccccc2F)S1)C1CCCCC1 (stereo not drawn)	.	.	.	.	0
Cn1cccc1CC(=O)NN=Cc1cccs1	.	.	.	.	-3

Screens from PubChem.
